The text below walks through data of the EternaBench riboswitch data.

Series [1] concerns MS2 coat protein. The experiment in a line: apparent Kd, MS2 coat protein; higher = weaker binding; RNA-MaP array. The method in brief:
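With or without input ligand, designed RNAs transcribed on an Illumina sequencing chip from sequenced DNA templates were incubated at room temperature with fluorescently labeled MS2 coat protein at 1.5 nM to 3 μM. The buffer was Tris-HCl pH 7.5 with KCl, MgCl2, BSA, DTT, tRNA and Tween20, and incubation ran 0.8–1.5 h at the lowest and 10–20 min at the highest concentrations. Apparent Kd is reported as the median of fits to binding curves from individual clusters. Designs measured on fewer than 10 clusters are not included.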

The test system of series [2] is MS2 coat protein. In words: apparent Kd, MS2 coat protein; higher = weaker binding; RNA-MaP array; FMN 200 µM where present. The gist of the method: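 Two titrations, one without ligand and one with constant ligand, were run with SNAP-549-labelled MS2 coat protein from 0.7 or 1.5 nM, doubling to 3 µM. The targets were designs transcribed by stalled E. coli RNA polymerase on Illumina sequencing-chip clusters, in 100 mM Tris-HCl pH 7.5, 80 mM KCl, 4 mM MgCl2, BSA, DTT, yeast tRNA and Tween-20. The apparent Kd is the median of filtered per-cluster binding-curve fits, with green signal normalised to red-channel RNA signal and control-cluster median Fmax.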

The mark [3] stands for this setting: designed as: OFF switch for flavin mononucleotide, no ligand.
The mark [4] stands for this setting: ligand present: flavin mononucleotide, designed as: OFF switch for flavin mononucleotide.
[5] abbreviates: designed as: ON switch for flavin mononucleotide, no ligand.
Where [6] appears, read: ligand present: flavin mononucleotide, designed as: ON switch for flavin mononucleotide.

“UAGGUGCUAGGAGGAUAUUGUGAAUUUAAUUUUCAAGAAGGCCUGAACAGACUGCACAUGAGGAUCACCCAUGUAUCCAACGUC”: the “apparent Kd” value in the series on MS2 coat protein [1] (setting [3]) stood at 17.2 nM; in the series on MS2 coat protein [1] (setting [4]), 11.7 nM.

Turning to “UGGUUAACAUGACAUGAGGAUCACCCAUGUCUUGGAAUUACAAGAAGGAAGGACACAGGUAGACCUUAGGAUAUUGUGACUUGA”, the results for the “apparent Kd” value with MS2 coat protein [1] (setting [5]) and with MS2 coat protein [1] (setting [6]) were 24.6 nM and 11.6 nM, respectively.

With “AGGCCACAUGAGGAUCACCCAUGUAAGGAUAUUGGAGCAUGGAAACGCUGUGCGCAUGCAAGAAGGUACACGGA”, the “apparent Kd” value was 24.7 nM in the series with MS2 coat protein [1] (setting [3]) and 20.5 nM with MS2 coat protein [1] (setting [4]).

Take “AAACUACGACAUGAGGAUCACCCAUGUACUCCGCUAACUACACAGGAUAUAGUGAGGCCAGAGCUCUAGAAGGGUGUUAAUACG”: the “apparent Kd” value worked out at 40.3 nM in the series with MS2 coat protein [1] (setting [5]) and 28.2 nM with MS2 coat protein [1] (setting [6]).

As for “ACUAGGGACCUGACAUGAGGAUCACCCAUGUUCUCGGAUCACAAGGAUAUCCGCACGUACCUGUGGGAGAAGGUGUCGUCCCAC”, the results for the “apparent Kd” value in the series with MS2 coat protein [1] (setting [5]) and in the series with MS2 coat protein [1] (setting [6]) were 26 nM and 21.8 nM, respectively.

Turning to “UACGGUCAUAGAGGAUAUAGAUCGCGCAACGGUUUCGUGGCCCACAUGAGGAUCACCCAUGUUAUCUAGAAGGCUAUGAGUCGC”, the “apparent Kd” value in the series with MS2 coat protein [1] (setting [3]) amounted to 6.82 nM; with MS2 coat protein [1] (setting [4]) it was 6.8 nM.

With “CUCAGCGGGCUAGGAUAUGGCCUGUGGUUUAGGCCAGAAGGAGCUCACUAAGCACAUGAGGAUCACCCAUGUCUCAAUGCCUGA”, the “apparent Kd” value with MS2 coat protein [1] (setting [5]) is 14.8 nM; with MS2 coat protein [1] (setting [6]) it was 8.84 nM.

In the case of “AUGCACAUCUAGGAUACCAGCACCCUUAUGUCACUAGUUAACAUGAGGAUCACCCAUGUUUGCCCUUGGCAGCCUCAUUGACCAU”, the “apparent Kd” value in the series with MS2 coat protein [1] (designed as: OFF switch for theophylline, no ligand) turned out to be 68.5 nM; with MS2 coat protein [1] (ligand present: theophylline, designed as: OFF switch for theophylline) it was 172 nM.

Consider “GUCGGAGUGGAGAAGGCGCCAACGUAAGCGCGGCGAGGAUAUCCCUACCCUACAUGAGGAUCACCCAUGUCGACGAGAGUAUCG”, for which the results for the “apparent Kd” value with MS2 coat protein [1] (setting [5]) and in the series on MS2 coat protein [1] (setting [6]) were 11.3 nM and 7.99 nM, respectively.

For “AGGCCAUCCAAGAAGGCUUACAACAUGAGGAUCACCCAUGUCACGGAGAUGUAUAACAUCUACUAAGAGGAUAUUGGGAGAGCU”, the “apparent Kd” value came to 241 nM in the series on MS2 coat protein [1] (setting [5]) and 37.4 nM in the series with MS2 coat protein [1] (setting [6]).

For “AGCAUGACAGCAGGAUAUGCGAACAGAAAUAGUGCAGAAGGGCUUUACACAUGAGGAUCACCCAUGUCCGCAAGGAUGCGUAUG”, the “apparent Kd” value with MS2 coat protein [1] (setting [5]) was 41.1 nM; in the series with MS2 coat protein [1] (setting [6]), 19.4 nM.

In the case of “GCAUAACAUGAGGAUCACCCAUGUGAGGAUAUUCCCUCCGGCAAUUGCUCCCAAGAGGGAAGAAGGCACAGUGG”, the “apparent Kd” value is 146 nM in the series on MS2 coat protein [1] (setting [3]) and 66.1 nM with MS2 coat protein [1] (setting [4]).

Consider “ACUCCGUCGUAGAAGGGAAAAUGCUUGGCGUCUCUCGGGUACAUGAGGAUCACCCAUGUUACGGUUCAGGAUAUACAGACUGCU”, for which the “apparent Kd” value in the series with MS2 coat protein [1] (setting [3]) amounted to 10.5 nM; in the series with MS2 coat protein [1] (setting [4]) it was 10.6 nM.

For the sequence “UACAAGUACUAGAAGGAUCGAACCGAAGGUGUGAUAGGAUAUAGAGACAUGAGGAUCACCCAUGUAGGAGUGCAGUCAUACAUU”, the “apparent Kd” value was 27.9 nM with MS2 coat protein [1] (setting [3]) and 23.4 nM in the series with MS2 coat protein [1] (setting [4]).

On to “ACGUGGGUAACCAAGGAUAUAUUUACACCCACAUGAGGAUCACCCAUGUUCUUGCAGGCAUAUAAAUAGAAGGUGGAAACGCAGUG”, for which the “apparent Kd” value in the series on MS2 coat protein [1] (setting [5]) worked out at 379 nM; in the series with MS2 coat protein [1] (setting [6]) it was 129 nM.

“UCGAACUAACAAGGAUAUACGCGGGUCGAAACGGUAGAAGGUGUCAACGGUAUCUCACAUGAGGAUCACCCAUGUCGGCAGGGA”: the “apparent Kd” value in the series on MS2 coat protein [1] (setting [3]) amounted to 135 nM; with MS2 coat protein [1] (setting [4]), 103 nM.

Turning to “UGAGAUAACGCAGGAUAUCAUGCGGCAGUGUAGUGAGAAGGGCGAAUGCAAGGGUCAGACAUGAGGAUCACCCAUGUUCAUAGC”, the “apparent Kd” value came to 17.2 nM with MS2 coat protein [1] (setting [3]) and 12.5 nM with MS2 coat protein [1] (setting [4]).

On to “CCGAGCACAGGAUAUACAUGAGGAUCACCCAUGUAUACGAAUACGACACAUCCUGCGUGUAGAAGGGUGGCAAA”, for which the “apparent Kd” value was 6.47 nM with MS2 coat protein [1] (setting [3]) and 6.22 nM in the series on MS2 coat protein [1] (setting [4]).

As for “GGGAACAUCGGAGGAUAUCAUGUAAAUACAUGAGGAUCACCCAUGUCGAUGGAGACAUCGGAGAUUGAGAAGGCCGAUGUACCG”, the “apparent Kd” value came to 173 nM in the series with MS2 coat protein [2] (setting [5]) and 9.66 nM with MS2 coat protein [2] (setting [6]).

As for “CUAUGUUAGCAGGAUAUGCCAUUAUUCUUUUUCGCAGAAGGGCUUACAUGAGGAUCACCCAUGUUACAUUUCUU”, the “apparent Kd” value with MS2 coat protein [2] (setting [3]) is 15 nM; in the series with MS2 coat protein [2] (setting [4]) it was 36.5 nM.

As to “GGUGCCAUGUAGAAGGCAGAUCUGAUUCACAUCUGAGGAUAUACAUGAGGAUCACCCAUGUAAAGGCACCGCACGAGAGUGCAA”, the “apparent Kd” value with MS2 coat protein [2] (setting [3]) was 16.3 nM; with MS2 coat protein [2] (setting [4]) it was 15 nM.

On to “UUAAUAAAGUAAGGAUAUACAUGAGGAUCUCUCGUAGAAGGUACUAUACAUGAGGAUCACCCAUGUGCCGGUCCGUAGACUGGA”, for which the figures for the “apparent Kd” value with MS2 coat protein [2] (setting [5]) and in the series on MS2 coat protein [2] (setting [6]) were 387 nM and 796 nM, respectively.

Consider “AGAUAACAUAGUUAUCCGUAACGGACAUGAGGAUCACCCAUGUAGGAUAUGUUACUCAACGAGUAACAGAAGGACAUGAGUCUU”, for which the “apparent Kd” value with MS2 coat protein [2] (setting [3]) amounted to 17.3 nM; in the series on MS2 coat protein [2] (setting [4]), 102 nM.

By apparent Kd is commonly meant the concentration giving half-maximal binding under the conditions of the assay.
